Screening results: PubChem, The Scripps Research Institute Molecular Screening Center
Sampled rows, rich in hits. Any-hit rate of the full collection: about 4.6%.
OX1R antag-1 = blocks the human orexin 1 receptor. inhibition, % at 5 µM. CHO/OX1R cells, Fluo-8 calcium fluorescence, orexin A. AID 434989. 330,000 compounds, 0.43% hits;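 active means inhibition above its plate's threshold, mean inhibition of all tested compounds on the plate plus 3 SD, cut at about 37% in these data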;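 further: 0% = orexin A challenge wells and 100% = SB-334867-A antagonist wells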
TAAR1 ag = human TAAR1 agonism | Q96RJ0 | CHO RD-HGA16 TAAR1, Fluo-8 calcium fluorescence; vehicle wells 0%, saturating PEA agonist 100% | activation, % at 3 µM | 360,000 compounds, 0.99% hits | AID 624467;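 active means activation above the mean activation of all test compounds in the run plus 3 SD, cut at about 38% in these data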
Target sequence (Q96RJ0 whole entry, looked up): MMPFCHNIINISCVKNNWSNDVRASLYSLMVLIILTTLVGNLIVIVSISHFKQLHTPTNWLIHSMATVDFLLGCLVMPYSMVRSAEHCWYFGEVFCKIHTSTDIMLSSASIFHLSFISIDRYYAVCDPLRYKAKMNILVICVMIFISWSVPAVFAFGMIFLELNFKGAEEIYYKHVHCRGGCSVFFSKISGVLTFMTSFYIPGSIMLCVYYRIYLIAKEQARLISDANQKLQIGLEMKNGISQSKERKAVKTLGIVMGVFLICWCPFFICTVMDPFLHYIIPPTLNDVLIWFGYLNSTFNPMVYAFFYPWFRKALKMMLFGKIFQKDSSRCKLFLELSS
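Assay system: CHO-derived RD-HGA16 cells with stable Gα16 and human TAAR1; timing: 17-24 h seeding, 75 min 37 °C dye, 30 min RT; read-out: % activation from peak over basal fluorescence ratio, DMSO-to-PEA scaled; measured by: kinetic Fluo-8 calcium fluorescence; benchmarks: low control DMSO, high control PEA (EC100); doses: 3 µM single concentration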
GPR7 antagonist = human neuropeptides B/W receptor 1 antagonism; inhibition, % at 4.4 µM; 290,000 compounds, 1.1% hits; AID 1861; P48145; GPR7-expressing cells, fluorescence antagonist assay; in the data active means inhibition above about 16%, passing the limit was not always enough;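 further: cells stimulated with the agonist NPW; 0% = agonist with vehicle and 100% = vehicle without agonist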
Target sequence (P48145 whole entry, looked up): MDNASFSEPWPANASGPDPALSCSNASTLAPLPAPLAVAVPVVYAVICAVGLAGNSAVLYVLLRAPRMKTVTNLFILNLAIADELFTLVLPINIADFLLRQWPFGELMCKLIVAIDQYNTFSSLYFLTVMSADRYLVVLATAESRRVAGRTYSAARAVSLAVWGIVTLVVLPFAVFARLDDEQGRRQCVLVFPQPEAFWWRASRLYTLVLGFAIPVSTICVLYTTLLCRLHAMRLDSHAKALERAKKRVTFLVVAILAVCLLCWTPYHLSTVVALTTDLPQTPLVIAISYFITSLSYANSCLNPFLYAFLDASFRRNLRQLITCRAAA
CHO parental Ca = counter-screen: ATP calcium response change in parental CHO cells | parental CHO-K1, ATP-induced calcium, Fluo-8 fluorescence | inhibition, % at 5.6 µM | 330,000 compounds, 0.63% hits | AID 463079;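 active means inhibition above that plate's mean sample inhibition plus 3 SD, cut at about 26% in these data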;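 further: 0% = ATP-challenged DMSO wells and 100% = DMSO wells without ATP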
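Material: parental CHO cells / Compound: single nominal dose of 5.6 µM per compound / Signal: Fluo-8 fluorescence / Replicates: singlicate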
TAAR1 antag = human TAAR1 antagonism; Q96RJ0; CHO RD-HGA16 TAAR1, Fluo-8 calcium fluorescence, antagonist; inhibition, % at 3 µM; 360,000 compounds, 1.5% hits; AID 624466;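 active means inhibition above a per-plate cutoff, the mean inhibition of test compounds on that plate plus 3 SD, cut at about 49% in these data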;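 further: 0% = DMSO plus EC80 beta-PEA response and 100% = DMSO alone without agonist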
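System: CHO RD-HGA16 cells bearing hTAAR1. Reagent: EC80 β-phenethylamine stimulus. Schedule: seeding 17-24 h prior, 75-min 37 °C, 30-min RT dye loading. Signal: Fluo-8 intracellular calcium dye fluorescence, real-time kinetic reads. Read-out: % inhibition from peak post-agonist over basal fluorescence ratio. Benchmarks: vehicle wells and EC80 agonist wells. Replicates: n of 1.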
OX1R antag-2 = antagonists of human orexin 1 receptor (OX1R); O43613; OX1R-expressing cells, FRET antagonist read-out; inhibition, % at 6.6 µM; 330,000 compounds, 1.8% hits; AID 485270; in the data active means inhibition mostly above about 38%, no sharp cut-off; inactive means mostly below about 40%;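 further: 0% = agonist challenge alone and 100% = reference antagonist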
Active calls of the source: *; x = no result shown.

SMILES	OX1R antag-1	TAAR1 ag	GPR7 antagonist	CHO parental Ca	TAAR1 antag	OX1R antag-2
CCOC(=O)CN1CCCc2nc(-c3ccc(OC)cc3)ccc21	x	0	x	x	-12	x
O=C(Nc1ccc(S(=O)(=O)N2CCCC2)cc1)c1ccc([N+](=O)[O-])o1	-6	x	x	-4	x	34*
O=C(c1[nH]c(C(F)(F)F)nc1-c1ccccc1)N1CCN(c2ncc(C(F)(F)F)cc2Cl)CC1	x	49*	x	x	49*	x
COc1ccc(S(=O)(=O)N2CCC[C@H]2C(=O)NC2=NCCS2)cc1	-5	11	-3	-7	2	34
Cc1ccc(-n2nnnc2SCc2nnc(-c3ccccc3Br)o2)c(C)c1	63*	4	-8	25	17	44*
C[C@H](NC(=O)c1ncn2c1C(=O)NC[C@@H]2C)C(=O)OC(C)(C)C	x	2	x	x	0	x
CC1CC(C)CN(C(=S)Nc2ccc(SC(F)F)cc2)C1 (stereo unspecified)	5	41*	4	-9	15	19
Cc1cc(OCCN2CCN(S(=O)(=O)c3ccccc3F)CC2)ccc1C(C)C	2	8	x	-17	-3	6
Cc1ccc(NC(=O)c2cccc(S(=O)(=O)NCc3ccccc3)c2)nc1	1	6	x	12	-2	59*
N/C(=N\OC(=O)c1cc([N+](=O)[O-])ccc1Cl)c1ccccn1	-7	10	-16	-5	-20	46
COc1ccc(C2CC(=O)C(c3ccc(Cl)cc3)=CN2Cc2ccccc2)cc1 (stereo unspecified)	x	3	x	x	-1	x
Cc1ccc2[nH]c(=O)c(CN(Cc3ccco3)S(=O)(=O)c3c(C)ccc4nsnc34)cc2c1	-16	16	-7	-16	34	19
COC(=O)Cn1c(=NC(=O)c2cc(OC)cc(OC)c2)sc2cc(OC)ccc21	-15	6	3	-4	4	20
Cc1cccc(CN2CCc3c([nH]c4ccccc34)C2)c1	-12	1	18	3	-10	11
O=C(OCc1ccccc1)N1Cc2ccnnc2CC1c1ccccc1-c1ccc(C(F)(F)F)cc1 (stereo unspecified)	x	7	x	x	-18	x
COc1cc(NC(=O)CSc2ccc(-c3ccccn3)nn2)cc(OC)c1	2	6	-9	-15	-11	60*
Nc1ccn([C@@H]2O[C@H](C(=O)N[C@H](Cc3ccccc3)C(=O)N3CCN(CC(=O)N4CCCC4)CC3)[C@@H](O)[C@H]2O)c(=O)n1	x	3	x	x	-14	x
COC(=O)C1=C(C)N(Cc2ccccc2C(F)(F)F)C(=NCc2ccc3c(c2)OCO3)NC1c1cccc(C(F)(F)F)c1 (stereo unspecified)	x	5	x	x	0	x
O=C(Nc1cccc(NC(=O)c2ccc(-c3ccc(Br)cc3)o2)c1)c1ccccc1	-36	15	7	-9	13	31
S=C(NCCCc1cnc[nH]1)NCCCN(Cc1ccc(Cl)cc1)c1ccc(Br)cn1	x	38*	x	x	38	x
O=C(c1ccc(Cl)c(NC2=NC3CS(=O)(=O)CC3S2)c1)N1CCN(c2ccccc2)CC1 (stereo unspecified)	-2	2	-14	-13	-5	0
N#Cc1ccccc1Sc1ccccc1N	-11	x	-15	-5	x	19
Cc1ccc(C(=O)Nc2ccc(C(=O)N/N=C/c3ccccn3)cc2)cc1	20	4	-10	35*	32	22
CCOC(=O)N1CCN(C(=O)C[C@@H]2C[C@@]3(C(=O)OC)CC(C)(C)CC=C3N(Cc3ccc4c(c3)OCO4)C2=O)CC1	x	1	x	x	-16	x
Cc1cccc(NC(=O)c2ccc([N+](=O)[O-])s2)n1	-3	1	-10	12	-6	36*
SMILES	OX1R antag-1	TAAR1 ag	GPR7 antagonist	CHO parental Ca	TAAR1 antag	OX1R antag-2
O=C(NCC1CCCCC1)c1cccc([N+](=O)[O-])c1	-9	-1	-2	-6	-2	3
COc1ccc(NC(=O)C(c2ccc(C(F)(F)F)cc2)n2c(=O)c(-c3cc4ccccc4[nH]3)nc3ccccc32)cc1 (stereo unspecified)	x	0	x	x	-32	x
CS(=O)(=O)NCCSc1nnnn1-c1ccccc1	9	7	18*	-2	6	6
CCNC(=O)C1(C)CCCN(Cc2ccc(-c3ccccc3)o2)C1 (stereo unspecified)	x	3	x	x	-19	x
N#Cc1nc(COc2ccccc2)oc1N1CCCCCC1	-23	-2	3	54*	-4	25
COc1cc(C(=O)NCc2cccnc2)ccc1OCC(=O)Nc1cccc(C(F)(F)F)c1	29	10	x	43*	32	25
Cc1cc2nc(CN(C)C(=O)C3CCC(=O)N(C4CCCC4)C3)[nH]c2cc1C (stereo unspecified)	x	1	x	x	-1	x
Cc1ccc(S(=O)(=O)N(C)c2ccc(OCC(=O)Nc3nc4ccccc4s3)cc2)cc1	2	2	-3	15	7	57*
COc1ccc(Cn2cc(CN3CC(N4CCN(CCO)CC4)CS3(=O)=O)nn2)cc1 (stereo unspecified)	x	1	x	x	-21	x
CCOC(=O)CSc1nc(-c2ccccc2)nc2ccccc12	-15	13	3	-18	4	38*
COc1cccc(-c2cc3nc(-c4ccccc4)cc(N4CCN(C(=O)c5ccoc5)CC4)n3n2)c1	x	0	x	x	40	x
Cc1ccc([N+](=O)[O-])cc1NC(=O)c1ccc(C(C)(C)C)cc1	11	7	2	-4	53*	15
CN(C)C(=O)C(=O)c1cccn1-c1cccc(Cl)c1C#N	12	3	-17	-8	7	24
COc1ccc(OCCn2c(=N)n(CCO)c3ccccc32)cc1	-8	0	-1	-15	8	11
Cc1ccc(CNc2ncnc3cc(Cl)ccc23)cc1	-16	0	9	35*	16	31
COc1ccc(C2(C(=O)Nc3ccc(S(=O)(=O)Nc4nc(C)cc(C)n4)cc3)CCCC2)cc1OC	-13	1	-2	-10	-18	-2
CO[C@H]1CN(C)C(=O)c2cc(NC(=O)c3ccccc3)ccc2OC[C@H](C)NC[C@@H]1C	x	2	x	x	1	x
O=[N+]([O-])c1ccc(-c2nc(Cl)c3c(n2)CCCC3)o1	x	0	x	x	-16	x
COc1ccc(/C=C2/CSC/C(=C/c3ccc(OC)c(OC)c3)C2=O)cc1OC	x	2	x	x	-6	x
C[n+]1c(/C=C/c2ccc(O)cc2)ccc2ccccc21	-9	0	-5	-2	-3	73*
COc1cc2c(c(OC)c1OC)[C@@]1(c3ccccc3)CCCCC[C@H]1[C@@H]2NC(=O)C(F)(F)F	x	-1	x	x	-18	x
OCCCNc1cc(-c2ccnc(Nc3cccc(Cl)c3)n2)ccn1	-11	17	x	-24	80*	29
O=C(Nc1ccncc1)c1ccc2c(c1)C(=O)N(CC1CCCO1)C2=O (stereo unspecified)	-14	36	-9	-16	35	53*
